Measured values reported in ChEMBL document CHEMBL4334487, “Cytotoxic Microcolin Lipopeptides from the Marine Cyanobacterium Moorea producens” (J Nat Prod, 2019).

test system: NCI-H460; assay: Cytotoxicity against human NCI-H460 cells assessed as reduction in cell viability incubated for 48 hrs by MTT assay; format: functional, cell-based; details: NCI-H460, 48 h
Outline: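 H-460 non-small-cell lung carcinoma cells in RPMI-1640 with 10% FBS and 1% penicillin/streptomycin, used within 28 passages per frozen batch. Seeded at 3.33 × 10^4 cells/mL, adhered 24 h, then treated 48 h. Ten concentrations from 30 μM down by 0.3164-fold serial dilution; 1% DMSO negative control, doxorubicin positive control.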

Compound	IC50 [nM]
CCCCCC[C@@H](C)C(=O)N(C)[C@@H](CC(C)C)C(=O)N[C@H](C(=O)N(C)[C@H](C(=O)N1C[C@@H](O)C[C@H]1C(=O)N1C(=O)C=C[C@@H]1C)C(C)C)[C@@H](C)OC(C)=O	47
CCCC[C@@H](C)C[C@@H](C)C(=O)N(C)[C@@H](CC(C)C)C(=O)N[C@H](C(=O)N[C@H](C(=O)N1CCC[C@H]1C(=O)N1C(=O)C=C[C@@H]1C)C(C)C)[C@@H](C)OC(C)=O	69
CCCCCC[C@@H](C)C(=O)N(C)[C@@H](CC(C)C)C(=O)N[C@H](C(=O)N(C)[C@H](C(=O)N1CCC[C@H]1C(=O)N1C(=O)C=C[C@@H]1C)C(C)C)[C@@H](C)OC(C)=O	550
CCCC[C@@H](C)C[C@@H](C)C(=O)N(C)[C@@H](CC(C)C)C(=O)N[C@H](C(=O)N(C)[C@H](C(=O)N1C[C@@H](O)C[C@H]1C(=O)N1C(=O)CC[C@@H]1C)C(C)C)[C@@H](C)O	2000
CCCC[C@@H](C)C[C@@H](C)C(=O)N(C)[C@@H](C=C(C)C)C(=O)N[C@H](C(=O)N(C)[C@H](C(=O)N1C[C@@H](O)C[C@H]1C(=O)N1C(=O)C=C[C@@H]1C)C(C)C)[C@@H](C)O	160
CCCC[C@@H](C)C[C@@H](C)C(=O)N(C)[C@@H](CC(C)C)C(=O)N[C@H](C(=O)N(C)[C@H](C(=O)N1C[C@@H](O)C[C@H]1C(=O)N1C(=O)C=C[C@@H]1C)C(C)C)[C@@H](C)O	75
CCCC[C@@H](C)C[C@@H](C)C(=O)N(C)[C@@H](C=C(C)C)C(=O)N[C@H](C(=O)N(C)[C@H](C(=O)N1CCC[C@H]1C(=O)N1C(=O)C=C[C@@H]1C)C(C)C)[C@@H](C)OC(C)=O	1000
CCCC[C@@H](C)C[C@@H](C)C(=O)N(C)[C@@H](CC(C)C)C(=O)N[C@H](C(=O)N(C)[C@H](C(=O)N1C[C@@H](O)C[C@H]1C(=O)N1C(=O)C=C[C@@H]1C)C(C)C)[C@@H](C)OC(=O)CC	200
CCCC[C@@H](C)C[C@@H](C)C(=O)N(C)[C@@H](CC(C)C)C(=O)N[C@H](C(=O)N(C)[C@H](C(=O)N1CCC[C@H]1C(=O)N1C(=O)C=C[C@@H]1C)C(C)C)[C@@H](C)O	650
CCCC[C@@H](C)C[C@@H](C)C(=O)N(C)[C@@H](CC(C)C)C(=O)N[C@H](C(=O)N(C)[C@H](C(=O)N1CCC[C@H]1C(=O)N1C(=O)CC[C@@H]1C)C(C)C)[C@@H](C)OC(C)=O	5000
COc1cccc2c1C(=O)c1c(O)c3c(c(O)c1C2=O)C[C@@](O)(C(=O)CO)C[C@@H]3O[C@H]1C[C@H](N)[C@H](O)[C@H](C)O1 [DOXORUBICIN]	180
CCCC[C@@H](C)C[C@@H](C)C(=O)N(C)[C@@H](CC(C)C)C(=O)N[C@H](C(=O)N(C)[C@H](C(=O)N1C[C@@H](O)C[C@H]1C(=O)O)C(C)C)[C@@H](C)OC(C)=O	510
CCCC[C@@H](C)C[C@@H](C)C(=O)N(C)[C@@H](C=C(C)C)C(=O)N[C@H](C(=O)N(C)[C@H](C(=O)N1C[C@@H](O)C[C@H]1C(=O)N1C(=O)C=C[C@@H]1C)C(C)C)[C@@H](C)OC(C)=O	37
CCCC[C@@H](C)C[C@@H](C)C(=O)N(C)[C@@H](CC(C)C)C(=O)N[C@H](C(=O)N(C)[C@H](C(=O)N1CCC[C@H]1C(=O)N1C(=O)C=C[C@@H]1C)C(C)C)[C@@H](C)OC(C)=O	910
CCCC[C@@H](C)C[C@@H](C)C(=O)N(C)[C@@H](CC(C)C)C(=O)N[C@H](C(=O)N(C)[C@H](C(=O)N1C[C@@H](O)C[C@H]1C(=O)N1C(=O)CC[C@@H]1C)C(C)C)[C@@H](C)OC(C)=O	2800
CCCC[C@@H](C)C[C@@H](C)C(=O)N(C)[C@@H](CC(C)C)C(=O)N[C@H](C(=O)N(C)[C@H](C(=O)N1C[C@@H](O)C[C@H]1C(=O)N1C(=O)C=C[C@@H]1C)C(C)C)[C@@H](C)OC(C)=O	6
CCCC[C@@H](C)C[C@@H](C)C(=O)N(C)[C@@H](CC(C)C)C(=O)N[C@H](C(=O)N(C)[C@H](C(=O)N1CCC[C@H]1C(=O)N1C(=O)CC[C@@H]1C)C(C)C)[C@@H](C)O	> 30000
